Laboratory results from ChEMBL document CHEMBL1146216, “Synthesis and biological activity of a gemcitabine phosphoramidate prodrug” (J Med Chem, 2007).

Columns and labels:
[1] = Ratio of growth inhibition of H292 cells by drug to 2'-2'-difluorodeoxycytidine; type: functional, Homo sapiens
SK-OV-3 = test: Growth inhibition of SKOV3 cells; type: functional; conditions: Homo sapiens
[2] = Growth inhibition of AG6000 cells by SRB assay; type: functional, cell-based; conditions: Homo sapiens
In short: (§1)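 Cells seeded at 5000/well and exposed to a range of drug concentrations for 72 h at 37 °C, 5% CO2, then read by SRB. A2780 and its dCK-deficient variant AG6000 were grown in DMEM; A549, H292 and H460 in RPMI; both media had 10% FCS and 20 mM HEPES. OD was read at 540 or 492 nm. Relative growth = (ODtreated − ODzero)/(ODcontrol − ODzero) × 100%, with ODzero taken at drug addition.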

UACC-257 = test: Growth inhibition of UACC257 cells; type: functional; conditions: Homo sapiens
CCRF-CEM [3] = test: Ratio of growth inhibition of CEM cells by drug to 2'-2'-difluorodeoxycytidine; type: functional, Homo sapiens
SK-MEL-2 = test: Growth inhibition of SK-MEL-2 cells; type: functional; conditions: Homo sapiens
SW1573 = test: Ratio of growth inhibition of SW1573 cells by drug to 2'-2'-difluorodeoxycytidine; type: functional, Homo sapiens
A2780 [4] = test: Ratio of growth inhibition of A2780 cells by drug to 2'-2'-difluorodeoxycytidine; type: functional, Homo sapiens
K562 = test: Growth inhibition of K562 cells; type: functional; conditions: Homo sapiens
HOP-92 = test: Growth inhibition in HOP92 cells; type: functional; conditions: Homo sapiens
[5] = Growth inhibition of AG6000 cells by SRB assay in presence of dipyridamole; type: functional, cell-based; conditions: Homo sapiens
In short: (§2)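 SRB growth assay run with the nucleoside transport inhibitor dipyridamole at 1 µM final. Cells were seeded at 5000/well and exposed to a range of drug concentrations for 72 h at 37 °C, 5% CO2. Media: DMEM for A2780 and the dCK-deficient AG6000; RPMI for A549, H292 and H460; each with 10% FCS and 20 mM HEPES. Relative growth was calculated against ODzero and untreated controls.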

A498 = test: Growth inhibition in A498 cells; type: functional; conditions: Homo sapiens
A549 = test: Growth inhibition of A549 cells by SRB assay in presence of dipyridamole; type: functional, cell-based; conditions: Homo sapiens; in short: as §2
COLO 205 = test: Growth inhibition in COLO 205 cells; type: functional; conditions: Homo sapiens
SN12C = test: Growth inhibition of SN12C cells; type: functional; conditions: Homo sapiens
HT-29 = test: Growth inhibition in HT29 cells; type: functional; conditions: Homo sapiens
OVCAR-8 = test: Growth inhibition of OVCAR8 cells; type: functional; conditions: Homo sapiens
CAKI-1 = test: Growth inhibition in CAKI1 cells; type: functional; conditions: Homo sapiens
NCI-H23 = test: Growth inhibition of NCI-H23 cells; type: functional; conditions: Homo sapiens
[6] = Growth inhibition in HS 578T cells; type: functional; conditions: Homo sapiens
M14 = test: Growth inhibition of M14 cells; type: functional; conditions: Homo sapiens
UO-31 = test: Growth inhibition of UO31 cells; type: functional; conditions: Homo sapiens
NCI-H460 = test: Growth inhibition of H460 cells by SRB assay in presence of dipyridamole; type: functional, cell-based; conditions: Homo sapiens; in short: as §2
NCI-H226 = test: Growth inhibition of NCI-H226 cells; type: functional; conditions: Homo sapiens
BT-549 = test: Growth inhibition in BT549 cells; type: functional; conditions: Homo sapiens
[7] = Ratio of growth inhibition of AG6000 cells by drug to 2'-2'-difluorodeoxycytidine; type: functional, Homo sapiens
MCF7 = test: Growth inhibition of MCF7 cells; type: functional; conditions: Homo sapiens
MOLT-4 = test: Growth inhibition of MOLT4 cells; type: functional; conditions: Homo sapiens
NCI-H322M = test: Growth inhibition of NCI-H322M cells; type: functional; conditions: Homo sapiens
SF-268 = test: Growth inhibition of SF268 cells; type: functional; conditions: Homo sapiens
SF-295 = test: Growth inhibition of SF295 cells; type: functional; conditions: Homo sapiens
A2780 [8] = test: Growth inhibition of A2780 cells by SRB assay; type: functional, cell-based; conditions: Homo sapiens; in short: as §1
CCRF-CEM [9] = test: Growth inhibition of CEM cells by MTT assay; conditions: Homo sapiens
OVCAR-5 = test: Growth inhibition of OVCAR5 cells; type: functional; conditions: Homo sapiens
SNB-75 = test: Growth inhibition of SNB75 cells; type: functional; conditions: Homo sapiens
HCT-116 = test: Growth inhibition in HCT116 cells; type: functional; conditions: Homo sapiens
IGROV-1 = test: Growth inhibition in IGROV1 cells; type: functional; conditions: Homo sapiens

CN(CCCCCl)P(=O)(OCc1ccc([N+](=O)[O-])o1)OC[C@H]1O[C@@H](n2ccc(N)nc2=O)C(F)(F)[C@@H]1O (some centres not stated)
Ratio IC50 [1]: 2.8 | GI50 (SK-OV-3): 2.2 µM | IC50 [2]: 5 µM | GI50 (UACC-257): 17 µM | Ratio IC50 (CCRF-CEM [3]): 15 | GI50 (SK-MEL-2): 80 µM | Ratio IC50 (SW1573): 5.8 | Ratio IC50 (A2780 [4]): 5.3 | GI50 (K562): 13 µM | GI50 (HOP-92): 0.15 µM | IC50 [5]: 6 µM | GI50 (A498): 5.8 µM | IC50 (A549): > 0.5 µM | GI50 (COLO 205): 7.5 µM | GI50 (SN12C): 0.49 µM | GI50 (HT-29): 30 µM | GI50 (OVCAR-8): 0.11 µM | GI50 (CAKI-1): 0.22 µM | GI50 (NCI-H23): 0.074 µM | GI50 [6]: 46 µM | GI50 (M14): 0.054 µM | GI50 (UO-31): 0.4 µM | IC50 (NCI-H460): > 0.5 µM | GI50 (NCI-H226): 16 µM | GI50 (BT-549): 1.6 µM | Ratio IC50 [7]: 0.25 | GI50 (MCF7): 0.45 µM | GI50 (MOLT-4): 0.77 µM | GI50 (NCI-H322M): 3.5 µM | GI50 (SF-268): 0.26 µM | GI50 (SF-295): 0.88 µM | IC50 (A2780 [8]): 0.008 µM | IC50 (CCRF-CEM [9]): 2 µM | GI50 (OVCAR-5): 1.9 µM | GI50 (SNB-75): 13 µM | GI50 (HCT-116): 1.1 µM | GI50 (IGROV-1): 14 µM
